This note sets out measurements from ChEMBL document CHEMBL1130028, “A comparison of structure-activity relationships between spermidine and spermine analogue antineoplastics” (J Med Chem, 1997).

pIC50, pKi: −log10 of the molar value.

Data set [1] deals with L1210. The data set can be described thus: Percentage of spermine after 48 hr exposure to the compound (500(15)uM ) in L1210 cells. It is filed as functional, Mus musculus. An outline of the steps: (§1)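 Log-phase murine L1210 leukemia cells (RPMI-1640, 10% fetal calf serum or NuSerum, HEPES-MOPS buffer, 1 mM aminoguanidine) exposed 48 h to analogue at two concentrations. Cells washed twice in cold RPMI-1640 and extracted with 0.6 N HClO4. Spermine in extracts quantified by HPLC of DANSYL derivatives and expressed as percent of untreated controls. Triplicate flasks per condition.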

Data set [2] can be described thus: Effect on ornithine decarboxylase (ODC) tested at 1 uM at 4 hour in L1210 cells. It is filed as functional, Mus musculus. An outline of the steps:
(§2)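 L1210 cells were exposed to 1 μM analogue, for 4 h (ODC) or 6 h (AdoMetDC). Activity was measured as 14CO2 released from [14C]carboxyl-labelled L-ornithine (ODC) or S-adenosyl-L-methionine (AdoMetDC) and given as percent of untreated control. Each run included DEHSPM-treated positive controls. Values are the mean of at least three experiments.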

Data set [3] relates to L1210. Nature of the data set: Percentage of putrescine after 48 hr exposure to the compound (100(3)uM ) in L1210 cells. Type of data set: functional, Mus musculus. Put shortly:
(§3)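 Log-phase L1210 cells were treated for 48 h with analogue at two concentrations. Cells were washed twice in cold RPMI-1640 and extracted with 0.6 N HClO4. Putrescine, spermidine and spermine were quantified by HPLC of dansyl derivatives and given as percent of untreated controls. Runs were in triplicate with untreated controls.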

Data set [4] concerns L1210. Nature of the data set: Percentage of spermidine after 48 hr of exposure to the compound (100(3)uM ) in L1210 cells. Type of data set: functional, Mus musculus. Put shortly: as §3
Data set [5] concerns L1210. Nature of the data set: Percentage of spermidine after 48 hr of exposure to the compound (500(15)uM ) in L1210 cells. It is filed as functional, Mus musculus. Put shortly: as §3
Data set [6] concerns L1210. The data set can be described thus: Intracellular levels in L1210 cells following 500 uM exposure. Type of data set: functional, Mus musculus. Put shortly:
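L1210 cells were grown 48 h in medium containing 500 μM analogue. Cellular contents were analysed by HPLC of dansyl derivatives and given as pmol/10^6 cells, as parent drug and metabolites with the % of total drug in the cell.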

Data set [7] relates to L1210. The data set can be described thus: Percentage of putrescine after 48 hr exposure to the compound (500(15)uM ) in L1210 cells. It is filed as functional, Mus musculus. Put shortly:
as §3

Data set [8] deals with L1210. Nature of the data set: Growth inhibitory activity against L1210 cells (48h). It is filed as functional, cell-based. Conditions: Mus musculus, L1210, 48 h. An outline of the steps:
(§4)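 Murine L1210 leukemia cells were kept in log growth in RPMI-1640 with 10% fetal calf serum or NuSerum, HEPES-MOPS buffer and 1 mM aminoguanidine. IC50 is the concentration giving 50% of untreated control growth, as the mean of at least two experiments.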

Data set [9] deals with L1210. Nature of the data set: Growth inhibitory activity against L1210 cells (96h). Conditions: Mus musculus, L1210, 96 h. Type of data set: functional, cell-based. An outline of the steps:
as §4

Data set [10] has as its target Spermidine/spermine N(1)-acetyltransferase (SAT) (Mus musculus) (UniProt Q6P8J2+P48026). Nature of the data set: Effect on Spermidine/Spermine-Acetyltransferase (SSAT ) at 10 uM at 48 hour in L1210 cells. Type of data set: functional, cell-based. Put shortly: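 L1210 cells were exposed to 10 μM triamine for 48 h. SSAT activity was taken as [14C]N1-acetylspermidine formed from spermidine and [14C]acetyl-CoA, given as percent of untreated control. DENSPM-treated cells served as positive control. Values are the mean of at least three experiments.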

A short description of data set [11]: Binding affinity values for polyamine transporter was determined.
The target of data set [12] is T1, S-adenosylmethionine decarboxylase proenzyme 1 (Mus musculus) (UniProt P0DMN7).
T1 sequence (whole entry): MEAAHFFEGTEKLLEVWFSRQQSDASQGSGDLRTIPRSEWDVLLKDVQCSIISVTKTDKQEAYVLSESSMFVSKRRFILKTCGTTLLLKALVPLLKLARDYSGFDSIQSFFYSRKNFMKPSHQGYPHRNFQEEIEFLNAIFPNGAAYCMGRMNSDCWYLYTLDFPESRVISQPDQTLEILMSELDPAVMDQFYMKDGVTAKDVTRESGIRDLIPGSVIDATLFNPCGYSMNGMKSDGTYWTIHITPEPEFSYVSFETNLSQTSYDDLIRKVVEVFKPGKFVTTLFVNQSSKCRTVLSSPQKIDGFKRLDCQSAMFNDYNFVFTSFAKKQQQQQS
Nature of the data set: Effect on S-Adenosyl-methionine decarboxylase (AdoMetDC) tested at 1 uM at 6 hour in L1210 cells. It is filed as functional, cell-based. An outline of the steps:
as §2

In data set [13] the test system is L1210. Nature of the data set: Percentage of putrescine after 48 hr exposure to the compound (15 uM )in L1210 cells. It is filed as functional, Mus musculus. Put shortly:
as §3

The test system of data set [14] is L1210. The data set can be described thus: Percentage of spermidine after 48 hr of exposure to the compound (15 uM ) in L1210 cells. Type of data set: functional, Mus musculus. Put shortly: as §3
Data set [15] has as its system L1210. The data set can be described thus: Percentage of spermidine after 48 hr of exposure to the compound (75 uM ) in L1210 cells. It is filed as functional, Mus musculus. Put shortly: as §3
Data set [16] relates to L1210. The data set can be described thus: Percentage of putrescine after 48 hr exposure to the compound (75 uM ) in L1210 cells. Type of data set: functional, Mus musculus. An outline of the steps:
as §3

The test system of data set [17] is L1210. Nature of the data set: Percentage of spermine after 48 hr exposure to the compound (500(100)uM ) in L1210 cells. It is filed as functional, Mus musculus. An outline of the steps: as §3
Data set [18] concerns L1210. Nature of the data set: Percentage of putrescine after 48 hr exposure to the compound (100(10)uM) in L1210 cells. It is filed as functional, Mus musculus. Put shortly: as §3
Data set [19] concerns L1210. The data set can be described thus: Percentage of spermidine after 48 hr of exposure to the compound (500(100)uM ) in L1210 cells. It is filed as functional, Mus musculus. Put shortly:
as §3

The test system of data set [20] is L1210. Nature of the data set: Percentage of spermine after 48 hr exposure to the compound (100(10)uM ) in L1210 cells. Type of data set: functional, Mus musculus. An outline of the steps: as §3
The test system of data set [21] is L1210. Nature of the data set: Percentage of spermidine after 48 hr of exposure to the compound (100(10)uM ) in L1210 cells. It is filed as functional, Mus musculus. An outline of the steps:
as §3

Data set [22] has as its system L1210. The data set can be described thus: Percentage of putrescine after 48 hr exposure to the compound (500(100)uM )in L1210 cells. Type of data set: functional, Mus musculus. Put shortly:
as §3

Data set [23] relates to L1210. Nature of the data set: Percentage of spermine after 48 hr exposure to the compound (75(0.75)uM ) in L1210 cells. It is filed as functional, Mus musculus. An outline of the steps:
as §1

Data set [24] concerns L1210. The data set can be described thus: Percentage of putrescine after 48 hr exposure to the compound (15(0.15)uM ) in L1210 cells. Type of data set: functional, Mus musculus. Put shortly: as §3
In data set [25] the test system is L1210. Nature of the data set: Percentage of spermidine after 48 hr of exposure to the compound (15(0.15)uM ) in L1210 cells. Type of data set: functional, Mus musculus. An outline of the steps:
as §3

Data set [26] deals with L1210. The data set can be described thus: Percentage of spermidine after 48 hr of exposure to the compound (75(0.75)uM ) in L1210 cells. It is filed as functional, Mus musculus. Put shortly: as §3
The test system of data set [27] is L1210. The data set can be described thus: Percentage of putrescine after 48 hr exposure to the compound (75(0.75)uM ) in L1210 cells. Type of data set: functional, Mus musculus. Put shortly: as §3
Data set [28] deals with L1210. The data set can be described thus: Percentage of spermine after 48 hr exposure to the compound (15(0.15)uM ) in L1210 cells. It is filed as functional, Mus musculus. An outline of the steps: as §3
A short description of data set [29]: The chronic lethal dose administered as intraperitoneal injection in mice. Conditions: mouse, in vivo, ip. It is filed as ADME. Put shortly: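 Female CD-1 mice, 10–12 weeks old. Analogue given as hydrochloride salt by ip injection three times daily for 6 days (18 doses). Appetite, weight and appearance monitored daily, and lethality scored 10 days after the final dose.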

Sequence of Spermidine/spermine N(1)-acetyltransferase (SAT) (Mus musculus) (P48026 whole entry, looked up): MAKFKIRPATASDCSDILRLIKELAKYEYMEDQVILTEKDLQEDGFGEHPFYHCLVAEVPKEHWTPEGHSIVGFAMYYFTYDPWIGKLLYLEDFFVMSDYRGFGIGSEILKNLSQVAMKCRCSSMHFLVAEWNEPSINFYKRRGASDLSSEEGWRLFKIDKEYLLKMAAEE
Sequence of Spermidine/spermine N(1)-acetyltransferase (SAT) (Mus musculus) (Q6P8J2 whole entry, looked up): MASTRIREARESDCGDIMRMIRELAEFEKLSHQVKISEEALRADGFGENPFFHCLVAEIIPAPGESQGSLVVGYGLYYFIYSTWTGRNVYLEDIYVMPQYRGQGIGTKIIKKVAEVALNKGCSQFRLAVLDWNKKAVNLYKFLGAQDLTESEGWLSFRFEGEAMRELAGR

Usually pIC50 stands for −log10 of the IC50, conventionally taken in molar units. As a reminder, the pKi is −log10 of the Ki, conventionally taken in molar units. Low values mean a large Ki, high ones a small Ki. Consider `CCCNCCCCNCCCNCCC`, for which the Polyamine came out at 99% in the data set with L1210 [1]; 6% in the data set on L1210 [3]; 35% in the data set with L1210 [4]; 12% with L1210 [5]; 0% in the data set with L1210 [7]. Moreover, in data set [2], the ODC stood at 75%. The “Picoequivalents of amine/10e6 cells” value in the data set on L1210 [6] was determined as 15330. Besides, the pIC50 in the data set on L1210 [8] is under 4.00; in the data set on L1210 [9], 4.48. In addition, in data set [10], the SSAT worked out at 1030%. Further, the pKi in data set [11] was 4.59. For the same compound, the AdoMetDC in data set [12] came out at 107%.

Take `CNCCCCCNCCCCCNC`: in data set [2], the ODC is reported as 105%. In addition, the Polyamine in the data set with L1210 [13] is listed as 0%; with L1210 [14], 33%; in the data set on L1210 [15] it was 20%; in the data set on L1210 [16], 0%. Besides, in the data set on L1210 [6], the “Picoequivalents of amine/10e6 cells” value was found to be 15500. The pIC50 was 4.82 in the data set with L1210 [8] and 6.40 in the data set on L1210 [9]. The compound also came in with an SSAT in [10] of 90%. Moreover, the negative logarithm of the Ki (pKi) in data set [11] was 3.89. For the same compound, the AdoMetDC in data set [12] is 97%.

On to `CCNCCCNCCCNCC`, for which the Polyamine turned out to be 47% in the data set with L1210 [17]; 0% in the data set with L1210 [18]; 7% in the data set on L1210 [19]; 74% in the data set with L1210 [20]; 17% with L1210 [21]; 0% in the data set on L1210 [22]. In addition, the ODC in data set [2] stood at 80%. Moreover, the “Picoequivalents of amine/10e6 cells” value in the data set with L1210 [6] is recorded as 13700. In addition, the results for the pIC50 in the data set with L1210 [8] and in the data set with L1210 [9] were under 4.00 and 5.00, respectively. Besides, the SSAT in data set [10] is 780%. In addition, the negative-log Ki (pKi) in data set [11] is 3.60. The AdoMetDC in [12] is 45%.

Consider `CCNCCCCCNCCCCCNCC`, for which the Polyamine with L1210 [23] was determined as 73%; in the data set with L1210 [24] it was 0%; with L1210 [25], 55%; with L1210 [26], 23%; in the data set on L1210 [27] it was 0%; with L1210 [28], 97%. The ODC in data set [2] is 100%. In the data set on L1210 [6], the “Picoequivalents of amine/10e6 cells” value turned out to be 9010. Further, the results for the pIC50 in the data set on L1210 [8] and in the data set on L1210 [9] were 4.96 and 6.15, respectively. The compound further had an SSAT in data set [10] of 90%. In data set [11], this compound showed a pKi of 3.77. The compound further yielded an AdoMetDC in data set [12] of 109%.

In general, LD50 refers to the dose at which mortality reaches 50%. The low end stands for greater toxicity, the high end for lower toxicity. In the case of `CCNCCCCCNCCCCNCCCCCNCC`, the negative-log IC50 (pIC50) in the data set on L1210 [8] was 6.40. The compound also gave an LD50 in [29] of 36 mg/kg/day.
